Screening results as filed in PubChem.
Shown are actives, neighbours in structure and some others; about 1.5% of the full set was active somewhere.
p97 ATPase inh = inhibitors of human p97 ATPase. P55072. recombinant p97 ATPase, Kinase-Glo ATP luminescence, 3 h. inhibition, % at 8 µM. 220,000 compounds, 0.42% hits; in the data active means inhibition above about 15%;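 further: 0% = DMSO vehicle and 100% = wells lacking enzyme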
RBBP9 inhibitor = blocks human serine hydrolase RBBP9 | recombinant RBBP9, FP-Rh probe fluorescence polarization | O75884 | 220,000 compounds, 0.2% hits | AID 1515 | inhibition, % at 7.94 µM;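 active means inhibition above the campaign mean of all tested compounds plus 3 SD, cut at about 14% in these data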;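 further: plate controls were DMSO wells with RBBP9 for no effect and wells lacking RBBP9 protein for full effect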
Target sequence (O75884 whole entry, looked up): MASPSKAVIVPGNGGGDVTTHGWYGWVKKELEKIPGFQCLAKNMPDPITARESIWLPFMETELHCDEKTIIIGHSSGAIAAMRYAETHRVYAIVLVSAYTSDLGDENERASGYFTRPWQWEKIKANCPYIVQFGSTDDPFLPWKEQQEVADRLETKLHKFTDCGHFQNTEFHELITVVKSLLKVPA
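Test system: recombinant human RBBP9. Quantity: 2.5 µM RBBP9 dispensing solution, before mixing. Detection: FP readout at 525/598 nm. Reagent: Serine-hydrolase probe FP-Rh, 375 nM pre-mixing. Measure: % inhibition. Control set: DMSO-treated enzyme wells and wells lacking RBBP9. Buffer or medium: Tris-NaCl-Pluronic buffer, pH 8.0. Times: preincubation 30 min plus labeling 45 min at 25 °C.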
Hsp70 activator = transcriptional activators of Hsp70 | HeLa Hsp70 promoter luciferase reporter, luminescence; scaled: vehicle 0, proteasome-inhibitor control 100% | activation, % at 10 µM | 200,000 compounds, 0.04% hits;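 active means activation above the mean across all tested compounds plus 3 SD, cutoff set per campaign, cut at about 5.5% in these data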;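 further: 100% = MG132 at 30 µM as the positive control and 0% = DMSO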
PP5 inh = PP5 (human) phosphatase inhibition. P53041. purified PP5c, OMFP substrate fluorescence. inhibition, % at 6.7 µM. 320,000 compounds, 0.18% hits;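 active means inhibition above the campaign's mean inhibition across all tested compounds plus 3 SD, cut at about 9.5% in these data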;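 further: 0% = DMSO only and 100% = 100 µM cantharidin control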
PP1 counter = PP1-alpha (human) inhibition in PP5 counter-screen; 320,000 compounds, 0.9% hits; inhibition, % at 6.7 µM; purified PP1alpha, OMFP fluorescence;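 active means inhibition above the mean inhibition of all tested compounds plus 3 SD, computed separately for each screening campaign, cut at about 15% in these data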
Target sequence (P62136 whole entry, looked up): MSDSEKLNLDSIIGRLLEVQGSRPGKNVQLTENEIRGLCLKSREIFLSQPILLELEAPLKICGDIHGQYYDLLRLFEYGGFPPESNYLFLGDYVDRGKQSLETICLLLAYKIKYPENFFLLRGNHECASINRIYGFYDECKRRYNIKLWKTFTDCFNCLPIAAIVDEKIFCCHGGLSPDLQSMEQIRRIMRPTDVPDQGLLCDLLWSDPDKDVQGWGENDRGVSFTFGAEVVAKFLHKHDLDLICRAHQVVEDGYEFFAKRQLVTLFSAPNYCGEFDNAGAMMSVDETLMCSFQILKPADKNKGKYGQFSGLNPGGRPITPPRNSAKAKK
PKD1 kinase inh = inhibitors of human PKD1 kinase. Q15139. PKD1 kinase fluorescence polarization assay. inhibition, % (test concentration not listed). 200,000 compounds, 0.056% hits; in the data active means inhibition above about 50%
FP interf 140K = counter-screen for PKD inhibitors: fluorescence polarization interference | PKD1 FP assay interference counter-screen | inhibition, % at 10 µM | shares compounds with PKD1 kinase inh | 85 tested, under 10 active; call rule not given here
Hsp70 act dose = activates Hsp70 transcription in dose response; shares compounds with Hsp70 activator; HeLa hsp70.1pr-luc reporter, luciferase luminescence; calls only at 99 µM; 70 compounds, 10% hits; AID 1252;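 active means over 50% activation at some tested dose; inactive means under 50% activation at every tested dose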
p97 inh conf = human p97 ATPase inhibition, confirmation; shares compounds with p97 ATPase inh; recombinant p97 ATPase, Kinase-Glo ATP luminescence; inhibition, % at 8 µM; 760 compounds, 44% hits;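 active means percent inhibition of p97 ATPase above a set limit, the primary screen's mean plus 3 SD, cut at about 15% in these data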;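 further: 0% = DMSO wells and 100% = wells lacking p97 protein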
An asterisk follows results filed as active; i = inactive; / = no result given; + = active, no number; ! = not active in a repeat.

SMILES	p97 ATPase inh	RBBP9 inhibitor	Hsp70 activator	PP5 inh	PP1 counter	PKD1 kinase inh	p97 inh conf	others
COc1ccc2c(c1)[C@@]13CCC=C[C@H]1[C@@H](C2)NCC3	/	/	/	0	-3	/	/
CC(C)(C)OC(=O)c1c(N)n(Cc2ccco2)c2nc3ccccc3nc12	16*	-9	0	1	3	-1	5
O=C1CN=C(c2cc([N+](=O)[O-])ccc2Cl)c2cc([N+](=O)[O-])ccc2N1	/	/	/	2	-6	/	/
CN1C2CCC1/C(=C/c1ccccn1)C(=O)/C2=C\c1ccccn1	4	-2	18*	2	-1	6	/	Hsp70 act dose=+
CCOC(=O)c1c(N)n(CCN2CCCCC2)c2nc3ccccc3nc12	0	-1	0	-1	0	-13	/
Cn1ncnc2c(=O)n(C)c(=O)nc1-2	/	/	/	13*	38*	/	/
NS(=O)(=O)c1cccc(N2CCNCC2)c1	4	2	0	-2	-2	-10	/
Cc1nc2ccc(P(=O)(O)O)cc2s1	0	5	0	2	0	-4	/
Cc1ccccc1-n1c(/C=C/c2ccccn2)nc2ccccc2c1=O	4	3	/	3	0	/	/
CCN(CC)C(=O)c1ccc(N2C(=O)C3CC=C(Cl)CC3C2=O)cc1 (stereo not given)	16*	3	0	2	-2	-10	5
CN(C)[C@@H]1C(=O)C(C(N)=O)=C(O)[C@@]2(O)C(=O)C3=C(O)c4c(O)cccc4[C@@](C)(O)[C@H]3C[C@@H]12	/	/	/	-2	29*	/	/
O=C1Nc2ccccc2/C1=C/c1cnc[nH]1	-4	-6	1	3	-2	69*	/	FP interf 140K=-24
COCCNC(=O)c1c(N)n(Cc2ccco2)c2nc3ccccc3nc12	0	-8	0	2	-4	12	/
O=C(O)c1ccc2c(c1)C1C(Cl)C(Sc3ccccc3[N+](=O)[O-])CC1C(c1cccc([N+](=O)[O-])c1)N2 (stereo not given)	15*	11	0	/	/	-5	/
Cc1cc(C)[n+](CCCC[n+]2c(C)cc(C)cc2C)c(C)c1	/	/	/	2	0	/	/
CCC(C)NC(=O)c1c(N)n(CC2CCCO2)c2nc3ccccc3nc12 (stereo not given)	29*	11	0	5	4	-4	-4
CC(NC(=O)Cc1cccc2ccccc12)C(=O)N1CCC(=O)CC1 (stereo not given)	-2	-5	0	-2	-1	-2	/
O=c1c2ccccc2[nH]c(=S)n1-c1ccc(Br)cc1	4	-5	0	-6	20*	-7	/
COc1cc(CC2(CCc3ccncc3)C(=O)NC(=O)NC2=O)cc(OC)c1OC	-3	-5	0	1	5	2	/
CC(C)c1ccc(N2C(=O)NC(=O)/C(=C/C=C/c3ccco3)C2=O)cc1	16*	0	0	4	17*	-9	11
S=C(NC1CCCCC1)N1CCC(c2cnc[nH]2)CC1	/	/	/	-2	-2	/	/
O=C1CN(O)C(c2ccccc2)=c2cc(Br)ccc2=N1	/	/	/	-1	1	/	/
CC(C)(C)P(=O)(NCc1ccccc1)c1ccccc1 (stereo not given)	16*	-6	0	1	-1	4	3
O=C(Cn1cc(C(=O)c2ccccc2F)c2ccccc21)NC1CC1	3	1	0	2	-2	-1	/
CN(C)C1C(=O)C(C(N)=O)=C(O)C2(O)C(=O)C3=C(O)c4c(O)cccc4C(C)(O)C3CC12 (stereo not given)	/	/	/	0	6	/	/
SMILES	p97 ATPase inh	RBBP9 inhibitor	Hsp70 activator	PP5 inh	PP1 counter	PKD1 kinase inh	p97 inh conf	others
CC[C@@H]1C=CC=CC[C@H](C)[C@@H](O)[C@@H](C)C(=O)[C@H](C)[C@@H](O)[C@H](C)C(=O)[C@H](C)[C@@H](O)[C@H](C)C=CC(=O)O[C@H]2[C@@H](C)[C@@H](CC1)O[C@@]1(CC[C@@H](C)[C@@H](C[C@H](C)O)O1)[C@@H]2C	/	/	/	5	2	/	/
CC(C)CCNC(=O)c1c(N)n(CC2CCCO2)c2nc3ccccc3nc12 (stereo not given)	-2	-6	0	9	2	2	/
Cc1cc2c(C(C)C)c(O)c(O)c(C=O)c2c(O)c1-c1c(C)cc2c(C(C)C)c(O)c(O)c(C=O)c2c1O	21*!	9	0	/	/	0	77*
CN[C@H]1C[C@H]2O[C@@](C)([C@H]1OC)n1c3ccccc3c3c4c(c5c6ccccc6n2c5c31)C(=O)NC4	15*	0	-1	4	2	/	12
CCCCn1c(NC(=O)c2ccc(Br)o2)c(C(=O)OCC)c2nc3ccccc3nc21	17*	-2	0	13*	4	-8	/
COCCCn1c(N)c(C(=O)NCc2ccco2)c2nc3ccccc3nc21	37*	3	/	7	1	/	19*
c1ccc2c(c1)[nH]c1cnccc12	3	-4	0	2	-1	-3	/
Cc1c2ccncc2c(C)c2c1[nH]c1ccccc12	3	-3	0	-1	31*	87*	/
COc1cc2c(cc1OC)-c1c(OC)c(OC)c(OC)c3ccnc(c13)C2=O	-1	2	0	7	9	50*	/	FP interf 140K=-18
Nc1c(C(=O)NCCN2CCOCC2)c2nc3ccccc3nc2n1Cc1ccccc1	35*	4	/	3	-1	/	0
Nc1c(C(=O)NCCc2ccccc2)c2nc3ccccc3nc2n1CCN1CCOCC1	-5	-2	0	6	3	-4	/
COC(=O)C[C@]1(C(=O)OC)CN(C#N)N(c2ccc(Cl)cc2)C12c1ccccc1-c1ccccc12	1	-12	12*	2	12	-4	/	Hsp70 act dose=i
CN1CCC(=O)N(CCN=[N+]=[N-])CC1	/	/	/	0	-8	/	/
CCCCn1c(NS(=O)(=O)c2ccccc2)c(C(=O)OCC)c2nc3ccccc3nc21	21*	-8	0	9	4	-2	2
COC(=O)C1=C(c2ccc(-c3ccccc3)c(F)c2)C[C@@H]2CC[C@H]1N2C(=O)NCc1ccco1	/	/	/	2	8	/	/
COC(=O)C1=C(c2cccc(OCc3ccccc3)c2)C[C@@H]2CC[C@H]1N2C(=O)NCc1ccc2[nH]ccc2c1	/	/	/	3	4	/	/
COCCCn1c(N)c(C(=O)OC(C)COC)c2nc3ccccc3nc21 (stereo not given)	15*	1	0	1	-1	-8	6
